Measurements from ChEMBL document CHEMBL1134964, “Heterocyclic benzazole derivatives with antimycobacterial in vitro activity” (2002).
In brackets after ≈: the same amount, converted by molar mass.

Assays:
Assay type in all cases: functional
[1] = tested on: Mycobacterium kansasii; test: In vitro inhibition of Mycobacterium Kansasi (My 235/80) growth after 21 days culture.; settings: 504 h
[2] = tested on: Mycobacterium avium; test: In vitro inhibition of Mycobacterium Avium (My 330/88) growth after 21 days culture.; settings: 504 h
Method in brief: (§1)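 Micromethod broth MIC. Compounds tested at 500, 250, 125, 32, 16, 8, 4 and 2, plus one intermediate level between 125 and 32. Plates incubated at 37 C and read at 7, 14 and 21 days. MIC is the lowest concentration at which growth of the mycobacteria was inhibited. MIC could not be set where solubility in the test medium was limited.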

[3] = tested on: Mycobacterium tuberculosis; test: In vitro inhibition of Mycobacterium Tuberculosis (My 331/88) growth after 21 days culture.; settings: 504 h; method in brief: as §1
[4] = tested on: Mycobacterium avium; test: In vitro inhibition of Mycobacterium Avium growth after 14 days culture.; settings: 336 h; method in brief: as §1
[5] = tested on: Mycobacterium kansasii; test: In vitro inhibition of Mycobacterium Kansasi (My 235/80) growth after 14 days culture.; settings: 336 h
[6] = tested on: Mycobacterium kansasii; test: In vitro inhibition of Mycobacterium Kansasi (My 6 509/96) growth after 21 days culture.; settings: 504 h
[7] = tested on: Mycobacterium tuberculosis; test: In vitro inhibition of Mycobacterium Tuberculosis (My 331/88) growth after 14 days culture.; settings: 336 h; method in brief: as §1
[8] = tested on: Mycobacterium kansasii; test: In vitro inhibition of Mycobacterium Kansasi (My 6 509/96) growth after 7 days culture.; settings: 168 h
[9] = tested on: Mycobacterium kansasii; test: In vitro inhibition of Mycobacterium Kansasi (My 6 509/96) growth after 14 days culture.; settings: 336 h
[10] = tested on: Mycobacterium kansasii; test: In vitro inhibition of Mycobacterium Kansasi (My 235/80) growth after 7 days culture.; settings: 168 h
[11] = tested on: HeLa; test: The compound was tested for cytotoxicity against HeLa cells.; settings: Homo sapiens
[12] = Ratio of cytotoxicity to minimum inhibitory concentration of Mycobacterium tuberculosis My 331/88 was evaluated
[13] = tested on: Mycobacterium kansasii; test: In vitro minimum inhibitory concentration the compound for anti-mycobacterial activity was determined against Mycobacterium kansasii (My 235/80) by micromethod after 21 days of incubation; settings: 504 h
[14] = tested on: Mycobacterium avium; test: In vitro minimum inhibitory concentration the compound for anti-mycobacterial activity was determined against Mycobacterium avium (My 330/88) by micromethod after 21 days of incubation; settings: 504 h; method in brief: as §1
[15] = tested on: Mycobacterium kansasii; test: In vitro minimum inhibitory concentration the compound for anti-mycobacterial activity was determined against Mycobacterium kansasii (My 6 509/96) by micromethod after 14 days of incubation; settings: 336 h
[16] = tested on: Mycobacterium avium; test: In vitro minimum inhibitory concentration the compound for anti-mycobacterial activity was determined against Mycobacterium avium (My 330/88) by micromethod after 14 days of incubation; settings: 336 h; method in brief: as §1
[17] = tested on: Mycobacterium kansasii; test: In vitro minimum inhibitory concentration the compound for anti-mycobacterial activity was determined against Mycobacterium kansasii (My 6 509/96) by micromethod after 21 days of incubation; settings: 504 h
[18] = tested on: Mycobacterium kansasii; test: In vitro minimum inhibitory concentration the compound for anti-mycobacterial activity was determined against Mycobacterium kansasii (My 235/80) by micromethod after 14 days of incubation; settings: 336 h
[19] = tested on: Mycobacterium kansasii; test: In vitro minimum inhibitory concentration the compound for anti-mycobacterial activity was determined against Mycobacterium kansasii (My 6 509/96) by micromethod after 7 days of incubation; settings: 168 h

Compound: N#Cc1cccc(CSc2nc3ccccc3s2)c1
- MIC [1]: 500 µM (≈ 141 µg/mL)
- MIC [2]: 62 µM (≈ 17.5 µg/mL)
- MIC [3]: 250 µM (≈ 70.6 µg/mL)
- MIC [4]: 32 µM (≈ 9.04 µg/mL)
- MIC [5]: 250 µM (≈ 70.6 µg/mL)
- MIC [6]: 125 µM (≈ 35.3 µg/mL)
- MIC [7]: 62 µM (≈ 17.5 µg/mL)
- MIC [8]: 32 µM (≈ 9.04 µg/mL)
- MIC [9]: 62 µM (≈ 17.5 µg/mL)
- MIC [10]: 125 µM (≈ 35.3 µg/mL)

Compound: O=[N+]([O-])c1cc(CSc2nc3ccccc3o2)cc([N+](=O)[O-])c1
- MIC [1]: 4 µM (≈ 1.33 µg/mL)
- MIC [2]: > 32 µM
- MIC [3]: 8 µM (≈ 2.65 µg/mL)
- CC50 [11]: > 151 µM
- MIC [4]: > 16 µM
- MIC [5]: 4 µM (≈ 1.33 µg/mL)
- MIC [6]: 8 µM (≈ 2.65 µg/mL)
- MIC [7]: 8 µM (≈ 2.65 µg/mL)
- MIC [8]: 4 µM (≈ 1.33 µg/mL)
- Safety index [12]: >18.9
- MIC [9]: 8 µM (≈ 2.65 µg/mL)
- MIC [10]: 2 µM (≈ 0.663 µg/mL)

Compound: NNC(=O)c1ccncc1 [ISONIAZID]
- MIC [1]: > 250 µM
- MIC [2]: > 250 µM
- MIC [3]: 1 µM (≈ 0.137 µg/mL)
- MIC [4]: > 250 µM
- MIC [5]: > 250 µM
- MIC [6]: 4 µM (≈ 0.549 µg/mL)
- MIC [7]: 0.5 µM (≈ 0.0686 µg/mL)
- MIC [8]: 2 µM (≈ 0.274 µg/mL)
- MIC [9]: 2 µM (≈ 0.274 µg/mL)
- MIC [10]: > 250 µM

Compound: O=[N+]([O-])c1cccc(CSc2nc3ccccc3s2)c1
- MIC [1]: > 125 µM
- MIC [2]: 62 µM (≈ 18.7 µg/mL)
- MIC [3]: > 125 µM
- MIC [4]: 62 µM (≈ 18.7 µg/mL)
- MIC [5]: > 125 µM
- MIC [6]: > 62 µM
- MIC [7]: > 62 µM
- MIC [8]: 32 µM (≈ 9.68 µg/mL)
- MIC [9]: 62 µM (≈ 18.7 µg/mL)
- MIC [10]: 62 µM (≈ 18.7 µg/mL)

Compound: NC(=S)c1cccc(CSc2nc3ccccc3o2)c1
- MIC [13]: 32 µM (≈ 9.61 µg/mL)
- MIC [14]: 62 µM (≈ 18.6 µg/mL)
- MIC [3]: 16 µM (≈ 4.81 µg/mL)
- CC50 [11]: 71.9 µM
- MIC [15]: 32 µM (≈ 9.61 µg/mL)
- MIC [7]: 8 µM (≈ 2.4 µg/mL)
- MIC [16]: 62 µM (≈ 18.6 µg/mL)
- MIC [17]: 32 µM (≈ 9.61 µg/mL)
- MIC [18]: 32 µM (≈ 9.61 µg/mL)
- Safety index [12]: 9
- MIC [19]: 8 µM (≈ 2.4 µg/mL)
- MIC [10]: 8 µM (≈ 2.4 µg/mL)

Compound: O=[N+]([O-])c1ccc(CSc2nc3ccccc3s2)c([N+](=O)[O-])c1
- MIC [1]: 16 µM (≈ 5.56 µg/mL)
- MIC [2]: > 32 µM
- MIC [3]: 4 µM (≈ 1.39 µg/mL)
- CC50 [11]: > 144 µM
- MIC [4]: > 32 µM
- MIC [5]: 8 µM (≈ 2.78 µg/mL)
- MIC [6]: > 32 µM
- MIC [7]: 2 µM (≈ 0.695 µg/mL)
- MIC [8]: 8 µM (≈ 2.78 µg/mL)
- Safety index [12]: >72
- MIC [9]: 8 µM (≈ 2.78 µg/mL)
- MIC [10]: 8 µM (≈ 2.78 µg/mL)

Compound: O=[N+]([O-])c1ccccc1CSc1nc2ccccc2s1
- MIC [13]: 500 µM (≈ 151 µg/mL)
- MIC [2]: > 250 µM
- MIC [3]: 500 µM (≈ 151 µg/mL)
- MIC [4]: 125 µM (≈ 37.8 µg/mL)
- MIC [5]: 125 µM (≈ 37.8 µg/mL)
- MIC [6]: 125 µM (≈ 37.8 µg/mL)
- MIC [7]: 125 µM (≈ 37.8 µg/mL)
- MIC [9]: 32 µM (≈ 9.68 µg/mL)
- MIC [19]: 32 µM (≈ 9.68 µg/mL)
- MIC [10]: 62 µM (≈ 18.7 µg/mL)

Compound: c1ccc(CSc2nc3ccccc3s2)cc1
- MIC [13]: > 500 µM
- MIC [14]: 62 µM (≈ 16 µg/mL)
- MIC [3]: 500 µM (≈ 129 µg/mL)
- MIC [15]: 125 µM (≈ 32.2 µg/mL)
- MIC [7]: 250 µM (≈ 64.3 µg/mL)
- MIC [16]: 32 µM (≈ 8.24 µg/mL)
- MIC [17]: 250 µM (≈ 64.3 µg/mL)
- MIC [18]: 500 µM (≈ 129 µg/mL)
- MIC [19]: 62 µM (≈ 16 µg/mL)
- MIC [10]: 62 µM (≈ 16 µg/mL)

Compound: Sc1nc2ccccc2s1 [2-MERCAPTOBENZOTHIAZOLE]
- MIC [13]: > 125 µM
- MIC [14]: > 62 µM
- MIC [3]: 62 µM (≈ 10.4 µg/mL)
- MIC [15]: > 62 µM
- MIC [7]: 62 µM (≈ 10.4 µg/mL)
- MIC [16]: > 62 µM
- MIC [17]: > 62 µM
- MIC [18]: 125 µM (≈ 20.9 µg/mL)
- MIC [19]: 62 µM (≈ 10.4 µg/mL)
- MIC [10]: 62 µM (≈ 10.4 µg/mL)

Compound: O=[N+]([O-])c1ccc(CSc2nc3ccccc3o2)cc1
- MIC [1]: > 62 µM
- MIC [2]: > 62 µM
- MIC [3]: > 125 µM
- MIC [4]: > 32 µM
- MIC [5]: 32 µM (≈ 9.16 µg/mL)
- MIC [6]: > 32 µM
- MIC [7]: > 62 µM
- MIC [8]: 32 µM (≈ 9.16 µg/mL)
- MIC [9]: 32 µM (≈ 9.16 µg/mL)
- MIC [10]: 32 µM (≈ 9.16 µg/mL)

Compound: O=[N+]([O-])c1cc(CSc2nc3ccccc3s2)cc([N+](=O)[O-])c1
- MIC [1]: > 62 µM
- MIC [2]: 62 µM (≈ 21.5 µg/mL)
- MIC [3]: 2 µM (≈ 0.695 µg/mL)
- CC50 [11]: > 144 µM
- MIC [4]: 62 µM (≈ 21.5 µg/mL)
- MIC [5]: 16 µM (≈ 5.56 µg/mL)
- MIC [6]: > 62 µM
- MIC [7]: 2 µM (≈ 0.695 µg/mL)
- Safety index [12]: >72
- MIC [9]: 32 µM (≈ 11.1 µg/mL)
- MIC [10]: 16 µM (≈ 5.56 µg/mL)
